Measurements reported in ChEMBL document CHEMBL1123619, “Isothiourea derivatives of 6-phenyl-2,3,5,6-tetrahydroimidazo[2,1-b]thiazole with broad-spectrum anthelmintic activity” (J Med Chem, 1987).

How the values were obtained:
Ovis aries [1] = test: Antihelmethic activity expressed as the percentage of worms eliminated in the feces in sheep large bowel at peroral dose of 15 mg/kg against Lungworm Dictyocaulus filaria.; format: functional; conditions: route oral
Procedure, shortened: (§1)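 Sheep given a single dose, oral or subcutaneous. Total daily feces collected for 4 days after treatment and examined for expelled worms. Necropsy at day 7 after dosing; lungs, liver and gastrointestinal tract removed and remaining worms identified. Activity calculated by comparing worms passed in feces with those remaining at autopsy. Single animals per test unless otherwise indicated.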

Mus musculus [2] = test: Nematocidal activity against Nematospiroides dubius induced necropsy in mouse, after oral administration of 100 mg/kg of the compound; format: functional
Procedure, shortened: (§2)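 Seven-week-old female LACA mice infected orally with 100 N. dubius L3 larvae; single gavage dose given at day 10 of infection, groups of four mice; necropsy 4 days later; percent activity from worm burdens of treated versus untreated groups.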

Ovis aries [3] = test: Antihelmethic activity expressed as the percentage of worms eliminated in the feces in sheep small intestine at subcuteneous dose of 30 mg/kg against Trichostrongylus axei; format: functional; procedure, shortened: as §1
Ovis aries [4] = test: Toxic activity expressed as the percentage against liver fluke in the sheep at 30 mg/kg peroral administration of dose; format: ADME, organism-based; set-up: dose 30 mg/kg, route oral; conditions: in vivo, po
Procedure, shortened: (§3)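 Fasciola hepatica in sheep, controlled test; animals necropsied only when fecal egg count fell; postmortem fluke burdens compared with untreated control sheep (10 controls).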

Mus musculus [5] = test: Nematocidal against Nematospiroides dubius in mouse was determined at 50 mg/kg peroral dose of compound; format: functional; conditions: route oral; procedure, shortened: as §2
Ovis aries [6] = test: Antihelmethic activity expressed as the percentage of worms eliminated in the feces in sheep small intestine at peroral dose of 30 mg/kg against Bunostomum trigonocephalum.; format: functional; conditions: route oral; procedure, shortened: as §1
[7] = system: Heligmosomoides polygyrus; test: Nematocidal activity against Nematospiroides dubius induced necropsy in mouse, oral administration 200 mg/kg; format: functional; procedure, shortened: as §2
Ovis aries [8] = species: Ovis aries; test: (§4) Antihelmethic activity expressed as the percentage of worms eliminated in the feces in sheep species.; format: functional
Procedure, shortened: (§5)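 Sheep; total daily faeces collected for 4 days after treatment and searched for expelled worms; necropsy 7 days post-dose with lungs, liver and GI tract examined and worms identified; activity from worms passed in faeces versus worms remaining in host at autopsy.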

Ovis aries [9] = species: Ovis aries; test: as §4; format: functional; procedure, shortened: as §5; remark: listed apart in the source
Fasciola hepatica = test: Anthelmintic activity against adult liver fluke (Fasciola hepatica) in sheep following 30 mg/kg p.o.; format: functional; conditions: route oral
Procedure, shortened: (§6)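 Sheep dosed with a single oral dose. Fecal fluke egg output monitored after treatment. Animals necropsied only if the fecal egg count fell. Postmortem Fasciola hepatica burdens compared with untreated control sheep (mean of 10 controls). Single animals per test unless otherwise indicated, with group size given in parentheses. I denotes no effect on fecal fluke egg output.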

Ovis aries [10] = test: Antihelmethic activity expressed as the percentage of worms eliminated in the feces in sheep large bowel at peroral dose of 30 mg/kg against Lungworm Dictyocaulus filaria.; format: functional; conditions: route oral; procedure, shortened: as §1
Ovis aries [11] = test: Antihelmethic activity expressed as the percentage of worms eliminated in the feces in sheep […] at subcuteneous dose of 30 mg/kg against Liver fluke Fasciola hepatica.; format: functional
Ovis aries [12] = test: Antihelmethic activity expressed as the percentage of worms eliminated in the feces in sheep […] at subcuteneous dose of 30 mg/kg against Lungworm Dictyocaulus filaria.; format: functional; procedure, shortened: as §1
Ovis aries [13] = test: Antihelmethic activity expressed as the percentage of worms eliminated in the feces in sheep abomasum at peroral dose of 30 mg/kg against Trichostrongylus axei; format: functional; conditions: route oral; procedure, shortened: as §1
Felis catus = test: Antihelmethic activity expressed as the percentage of worms eliminated in the feces in cat tapeworm at peroral dose of 30 mg/kg; worms expelled and no futher segments appeared in the feces for the duration of the test; format: functional, organism-based; set-up: dose 30 mg/kg
Ovis aries [14] = test: Antihelmethic activity expressed as the percentage of worms eliminated in the feces in sheep large bowel at peroral dose of 15 mg/kg against Oesophagostomum columbianum.; format: functional; conditions: route oral; procedure, shortened: as §1
Ovis aries [15] = test: Antihelmethic activity expressed as the percentage of worms eliminated in the feces in sheep large bowel at peroral dose of 30 mg/kg against Trichuris ovis.; format: functional; conditions: route oral; procedure, shortened: as §1
Ovis aries [16] = test: Antihelmethic activity expressed as the percentage of worms eliminated in the feces in sheep large bowel at subcuteneous dose of 30 mg/kg against chabertia ovina.; format: functional; procedure, shortened: as §1
Ovis aries [17] = test: Antihelmethic activity expressed as the percentage of worms eliminated in the feces in sheep small intestine at subcuteneous dose of 30 mg/kg against Cooperia curticei; format: functional; procedure, shortened: as §1
Canis familiaris = test: Antihelmethic activity expressed as the percentage of worms eliminated in the feces in dog toxascaris at peroral dose of 30 mg/kg; worms voided and toxascaris egg count reduced to zero for the duration of the test; format: functional, organism-based; set-up: dose 30 mg/kg; conditions: Canis lupus familiaris
Mus musculus [18] = test: Nematocidal against Nematospiroides dubius in mouse was determined at 25 mg/kg peroral dose of compound; format: functional; conditions: route oral; procedure, shortened: as §2
Ovis aries [19] = test: Antihelmethic activity expressed as the percentage of worms eliminated in the feces in sheep small intestine at peroral dose of 15 mg/kg against Bunostomum trigonocephalum.; format: functional; conditions: route oral; procedure, shortened: as §1
Ovis aries [20] = test: Antihelmethic activity expressed as the percentage of worms eliminated in the feces in sheep abomasum at peroral dose of 30 mg/kg against Haemonchus contortus; format: functional; conditions: route oral; procedure, shortened: as §1
Mus musculus [21] = test: Nematocidal activity against Nematospiroides dubius induced necropsy in mouse, after oral administration of 100 mg/kg; format: functional; procedure, shortened: as §2
Ovis aries [22] = test: Antihelmethic activity expressed as the percentage of worms eliminated in the feces in sheep abomasum at peroral dose of 15 mg/kg against Trichostrongylus axei; format: functional; conditions: route oral; procedure, shortened: as §1
Ovis aries [23] = test: Toxic activity expressed as the percentage against liver fluke in the sheep at 15 mg/kg peroral administration of dose; format: ADME, organism-based; set-up: dose 15 mg/kg, route oral; conditions: in vivo, po; procedure, shortened: as §3
Ovis aries [24] = test: Antihelmethic activity expressed as the percentage of worms eliminated in the feces in sheep small intestine at peroral dose of 30 mg/kg against Nematodirus species; format: functional; conditions: route oral; procedure, shortened: as §1
Ovis aries [25] = test: Antihelmethic activity expressed as the percentage of worms eliminated in the feces in sheep small intestine at subcuteneous dose of 30 mg/kg against Nematodirus species; format: functional; procedure, shortened: as §1
Ovis aries [26] = test: Antihelmethic activity expressed as the percentage of worms eliminated in the feces in sheep […] at peroral dose of 15 mg/kg against Liver fluke Fasciola hepatica.; format: functional; conditions: route oral
Ovis aries [27] = test: Anthelmintic activity against adult liver fluke (Fasciola hepatica) in sheep, after peroral administration of 15 mg/kg was determined; format: functional; conditions: route oral; procedure, shortened: as §6
Ovis aries [28] = test: Antihelmethic activity expressed as the percentage of worms eliminated in the feces in sheep small intestine at peroral dose of 15 mg/kg against Trichostrongylus axei; format: functional; conditions: route oral; procedure, shortened: as §1
Ovis aries [29] = test: Antihelmethic activity expressed as the percentage of worms eliminated in the feces in sheep small intestine at peroral dose of 30 mg/kg against Cooperia curticei; format: functional; conditions: route oral; procedure, shortened: as §1
Ovis aries [30] = test: Antihelmethic activity expressed as the percentage of worms eliminated in the feces in sheep small intestine at subcuteneous dose of 30 mg/kg against Strongyloides papillosus; format: functional; procedure, shortened: as §1
Mus musculus [31] = test: Nematocidal activity against Nematospiroides dubius induced necropsy in mouse, after oral administration of 25 mg/kg of the compound; format: functional; procedure, shortened: as §2
Ovis aries [32] = test: Antihelmethic activity expressed as the percentage of worms eliminated in the feces in sheep abomasum at subcuteneous dose of 30 mg/kg against Trichostrongylus axei; format: functional; procedure, shortened: as §1
Ovis aries [33] = test: Antihelmethic activity expressed as the percentage of worms eliminated in the feces in sheep small intestine at peroral dose of 15 mg/kg against Nematodirus species; format: functional; conditions: route oral; procedure, shortened: as §1
Ovis aries [34] = test: Antihelmethic activity expressed as the percentage of worms eliminated in the feces in sheep large bowel at peroral dose of 15 mg/kg against Trichuris ovis.; format: functional; conditions: route oral; procedure, shortened: as §1
Ovis aries [35] = test: Antihelmethic activity expressed as the percentage of worms eliminated in the feces in sheep large bowl at peroral dose of 15 mg/kg against chabertia ovina.; format: functional; conditions: route oral; procedure, shortened: as §1

CS/C(=N\c1cccc(C2CN3CCSC3=N2)c1)Nc1ccc(C#N)cc1 (stereo not drawn)
68%: Activity (Mus musculus [31])
inactive: Activity (Felis catus) no toxic symptoms | Activity (Canis familiaris) no toxic symptoms
91%: Activity (Ovis aries [17])
73%: Activity (Ovis aries [24])
83%: Activity (Ovis aries [23]) | Activity (Ovis aries [27])
100%: Activity (Ovis aries [1]) | Activity (Mus musculus [2]) | Activity (Ovis aries [3]) | Activity (Ovis aries [6]) | Reduction [7] | Activity (Ovis aries [8]) | Activity (Ovis aries [9]) | Activity (Ovis aries [10]) | Activity (Ovis aries [11]) | Activity (Ovis aries [12]) | Activity (Ovis aries [13]) | Activity (Ovis aries [14]) | Activity (Ovis aries [15]) | Activity (Ovis aries [19]) | Activity (Ovis aries [20]) | Activity (Ovis aries [25]) | Activity (Ovis aries [26]) | Activity (Ovis aries [28]) | Activity (Ovis aries [29]) | Activity (Ovis aries [30]) | Activity (Ovis aries [32]) | Activity (Ovis aries [33]) | Activity (Ovis aries [34])
92%: Activity (Ovis aries [22])
68: Activity (Mus musculus [18])
96%: Activity (Ovis aries [16])
99%: Reduction (Mus musculus [21]) | Activity (Ovis aries [35])
99: Activity (Mus musculus [5])
97%: Activity (Ovis aries [4]) | Activity (Fasciola hepatica)
